≈ marks a conversion by molar mass, not a printed value.
Columns and labels:
Streptococcus [1] = assay: In vitro antimicrobial activity against aerobic bacteria Streptococcus D 9960; type: functional
Staphylococcus aureus [2] = assay: In vitro antimicrobial activity against Staphylococcus aureus X1; type: functional
Streptococcus sanguinis = assay: In vitro antimicrobial activity against aerobic bacteria Streptococcus sanguis MX132; type: functional
[3] = system: Prevotella melaninogenica; assay: In vitro antimicrobial activity against anaerobic bacteria bacteroides melaninogenicus 1856,; type: functional
Haemophilus influenzae [4] = assay: In vitro antimicrobial activity against aerobic bacteria Haemophilus influenzae 465; type: functional
Haemophilus influenzae [5] = assay: In vitro antimicrobial activity against aerobic bacteria Haemophilus influenzae MX366,; type: functional
Chlamydia trachomatis = assay: In vitro antimicrobial activity against chlamydia trachomatis.; type: functional
Streptococcus [6] = assay: In vitro antimicrobial activity against aerobic bacteria Streptococcus B 5; type: functional
Streptococcus pneumoniae [7] = assay: In vitro antimicrobial activity against aerobic bacteria Streptococcus pneumoniae B1-438; type: functional, streptococcus pneum
Cutibacterium acnes = assay: In vitro antimicrobial activity against anaerobic bacteria propionibacterium acnes 79; type: functional
Streptococcus pyogenes [8] = assay: Effective dose against Streptococcus pyogenes administered orally; type: functional; conditions: po
Summary of the method: (§1)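 Mouse protection test: infected mice were dosed twice, at 1 and 5 h postinfection, either subcutaneously or orally. […] The result is expressed as ED50 in mg/kg × 2.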

Staphylococcus aureus [9] = assay: In vitro antimicrobial activity against aerobic bacteria Staphylococcus aureus 513E; type: functional
Streptococcus pyogenes [10] = assay: Antimicrobial activity against Streptococcus pyogenes C203; type: functional
[11] = In vitro antimicrobial activity against anaerobic bacteria peptostreptococcus intermedius 1264; type: functional
[12] = system: Bacteroides thetaiotaomicron; assay: In vitro antimicrobial activity against anaerobic bacteria bacteroides thetaiotaomicron 1438; type: functional
Streptococcus pyogenes [13] = assay: Effective dose against Streptococcus pyogenes C203 when administered sc; type: functional; summary of the method: as §1
Anaerococcus prevotii = assay: In vitro antimicrobial activity against anaerobic bacteria peptococcus prevoti 1281; type: functional
Clostridium perfringens = assay: In vitro antimicrobial activity against anaerobic bacteria clostridium perfringens 81,; type: functional
Bacteroides fragilis [14] = assay: In vitro antimicrobial activity against anaerobic bacteria bacteroides fragilis 1877; type: functional
[15] = system: Staphylococcus epidermidis; assay: In vitro antimicrobial activity against aerobic bacteria Streptococcus epi 222; type: functional
[16] = system: Staphylococcus epidermidis; assay: In vitro antimicrobial activity against aerobic bacteria Streptococcus epi 270; type: functional
Collinsella aerofaciens = assay: In vitro antimicrobial activity against anaerobic bacteria aerofaciens 1235; type: functional
Streptococcus pyogenes [17] = assay: In vivo effective dose against experimental infections in rodent caused by Streptococcus pyogenes C203 when administered sc; type: functional
Staphylococcus aureus [18] = assay: In vitro antimicrobial activity against aerobic bacteria Staphylococcus aureus V135; type: functional
Streptococcus pyogenes [19] = assay: In vitro antimicrobial activity against Streptococcus pyogenes C203; type: functional
Streptococcus [20] = assay: In vitro antimicrobial activity against aerobic bacteria Streptococcus D 2041; type: functional
Streptococcus viridans = assay: In vitro antimicrobial activity against aerobic bacteria Streptococcus viridans 9943; type: functional
Streptococcus [21] = assay: In vitro antimicrobial activity against aerobic bacteria Streptococcus D 8043; type: functional
Staphylococcus aureus [22] = assay: In vitro antimicrobial activity against aerobic bacteria Staphylococcus aureus X400; type: functional
[23] = system: Prevotella melaninogenica; assay: In vitro antimicrobial activity against anaerobic bacteria bacteroides melaninogenicus 2736; type: functional
Bacteroides fragilis [24] = assay: In vitro antimicrobial activity against anaerobic bacteria bacteroides fragilis 111; type: functional
Streptococcus [25] = assay: In vitro antimicrobial activity against aerobic bacteria Streptococcus B 8; type: functional
Bacteroides fragilis [26] = assay: In vitro antimicrobial activity against anaerobic bacteria bacteroides fragilis 1936B,; type: functional
Haemophilus influenzae [27] = assay: In vitro antimicrobial activity against aerobic bacteria Haemophilus influenzae 76; type: functional
Streptococcus [28] = assay: In vitro antimicrobial activity against aerobic bacteria Streptococcus C 24; type: functional
[29] = system: Peptoniphilus asaccharolyticus; assay: In vitro antimicrobial activity against anaerobic bacteria peptococcus asaccharolyticus 1302; type: functional
Clostridium septicum = assay: In vitro antimicrobial activity against anaerobic bacteria clostridium septicum 1128; type: functional
[30] = system: Peptostreptococcus anaerobius; assay: In vitro antimicrobial activity against anaerobic bacteria eubacterium peptostreptococcus anaerobius 1428,; type: functional
Streptococcus [31] = assay: In vitro antimicrobial activity against aerobic bacteria Streptococcus G Kruder; type: functional; conditions: Streptococcus; read-out: MIC
Clostridioides difficile = assay: In vitro antimicrobial activity against anaerobic bacteria Clostridium difficile 2994; type: functional
Staphylococcus aureus [32] = assay: In vitro antimicrobial activity against aerobic bacteria Staphylococcus aureus V41; type: functional
[33] = system: Fusobacterium necrophorum; assay: In vitro antimicrobial activity against anaerobic bacteria usobacterium necrophorum 6054A; type: functional
Streptococcus pyogenes [34] = assay: In vivo effective dose against experimental infections in rodent caused by Streptococcus pyogenes C203 when administered orally; type: functional; conditions: po
Fusobacterium = assay: In vitro antimicrobial activity against anaerobic bacteria fusobacterium symbiosum 1470; type: functional
Eikenella corrodens = assay: In vitro antimicrobial activity against anaerobic bacteria bacteroides corrodens 1874; type: functional
[35] = system: Staphylococcus epidermidis; assay: In vitro antimicrobial activity against Staphylococcus epidermidis EPI1; type: functional
Haemophilus influenzae [36] = assay: In vitro antimicrobial activity against Haemophilus influenzae.; type: functional
Staphylococcus aureus [37] = assay: In vitro antimicrobial activity against aerobic bacteria Staphylococcus aureus V140,; type: functional
Phocaeicola vulgatus = assay: In vitro antimicrobial activity against anaerobic bacteria bacteroides vulgatus 1211; type: functional
Enterococcus faecium = assay: In vitro antimicrobial activity against Streptococcus faecium X66; type: functional, streptococcus fae-cium
[38] = system: Haemophilus parainfluenzae; assay: In vitro antimicrobial activity against aerobic bacteria Haemophilus parainfluenzae 9796; type: functional
Streptococcus pneumoniae [39] = assay: In vitro antimicrobial activity against Streptococcus pneumoniae; type: functional

## CC[C@H]1OC(=O)C[C@@H](O)[C@H](C)[C@@H](O[C@@H]2O[C@H](C)[C@@H](O[C@H]3C[C@@](C)(O)[C@@H](O)[C@H](C)O3)[C@H](N(C)C)[C@H]2O)[C@@H](CC=O)C[C@@H](C)C(=O)/C=C/C(C)=C/[C@@H]1CO[C@@H]1O[C@H](C)[C@@H](O)[C@@H](OC)[C@H]1OC [TYLOSIN]
Streptococcus [1]
  MIC: 1 µg/mL (≈ 1.09 µM)
Staphylococcus aureus [2]
  MIC: 0.5 µg/mL (≈ 0.546 µM)
Streptococcus sanguinis
  MIC: 0.5 µg/mL (≈ 0.546 µM)
[3]
  MIC: 0.25 µg/mL (≈ 0.273 µM)
Haemophilus influenzae [4]
  MIC: 32 µg/mL (≈ 34.9 µM)
Haemophilus influenzae [5]
  MIC: 16 µg/mL (≈ 17.5 µM)
Chlamydia trachomatis
  MIC: 0.25 µg/mL (≈ 0.273 µM)
Streptococcus [6]
  MIC: 1 µg/mL (≈ 1.09 µM)
Streptococcus pneumoniae [7]
  MIC: > 128 µg/mL
Cutibacterium acnes
  MIC: 0.5 µg/mL (≈ 0.546 µM)
Streptococcus pyogenes [8]
  ED50: 0.5 mg/kg
Staphylococcus aureus [9]
  MIC: 1 µg/mL (≈ 1.09 µM)
Streptococcus pyogenes [10]
  MIC: 0.25 µg/mL (≈ 0.273 µM)
[11]
  MIC: 0.5 µg/mL (≈ 0.546 µM)
[12]
  MIC: 1 µg/mL (≈ 1.09 µM)
Streptococcus pyogenes [13]
  ED50: 0.5 mg/kg
Anaerococcus prevotii
  MIC: 8 µg/mL (≈ 8.73 µM)
Clostridium perfringens
  MIC: 0.25 µg/mL (≈ 0.273 µM)
Bacteroides fragilis [14]
  MIC: 1 µg/mL (≈ 1.09 µM)
[15]
  MIC: 0.25 µg/mL (≈ 0.273 µM)
[16]
  MIC: > 128 µg/mL
Collinsella aerofaciens
  MIC: 0.12 µg/mL (≈ 0.131 µM)
Streptococcus pyogenes [17]
  ED50: 1.3 mg/kg
Staphylococcus aureus [18]
  MIC: 1 µg/mL (≈ 1.09 µM)
Streptococcus pyogenes [19]
  MIC: 0.25 µg/mL (≈ 0.273 µM)
Streptococcus [20]
  MIC: 1 µg/mL (≈ 1.09 µM)
Streptococcus viridans
  MIC: > 128 µg/mL
Streptococcus [21]
  MIC: 1 µg/mL (≈ 1.09 µM)
Staphylococcus aureus [22]
  MIC: 1 µg/mL (≈ 1.09 µM)
[23]
  MIC: < 0.03 µg/mL
Bacteroides fragilis [24]
  MIC: 0.5 µg/mL (≈ 0.546 µM)
Streptococcus [25]
  MIC: 1 µg/mL (≈ 1.09 µM)
Bacteroides fragilis [26]
  MIC: 1 µg/mL (≈ 1.09 µM)
Haemophilus influenzae [27]
  MIC: 16 µg/mL (≈ 17.5 µM)
Streptococcus [28]
  MIC: 0.25 µg/mL (≈ 0.273 µM)
[29]
  MIC: 0.06 µg/mL (≈ 0.0655 µM)
Clostridium septicum
  MIC: 0.5 µg/mL (≈ 0.546 µM)
[30]
  MIC: 8 µg/mL (≈ 8.73 µM)
Streptococcus [31]
  MIC: 0.25 µg/mL (≈ 0.273 µM)
Clostridioides difficile
  MIC: 1 µg/mL (≈ 1.09 µM)
Staphylococcus aureus [32]
  MIC: 1 µg/mL (≈ 1.09 µM)
[33]
  MIC: 0.5 µg/mL (≈ 0.546 µM)
Streptococcus pyogenes [34]
  ED50: 42 mg/kg
Fusobacterium
  MIC: < 0.03 µg/mL
Eikenella corrodens
  MIC: 1 µg/mL (≈ 1.09 µM)
[35]
  MIC: 1 µg/mL (≈ 1.09 µM)
Haemophilus influenzae [36]
  MIC: 16 µg/mL (≈ 17.5 µM)
Staphylococcus aureus [37]
  MIC: 1 µg/mL (≈ 1.09 µM)
Phocaeicola vulgatus
  MIC: 1 µg/mL (≈ 1.09 µM)
Enterococcus faecium
  MIC: 2 µg/mL (≈ 2.18 µM)
[38]
  MIC: 16 µg/mL (≈ 17.5 µM)
Streptococcus pneumoniae [39]
  MIC: 0.25 µg/mL (≈ 0.273 µM)

Reference: ChEMBL document CHEMBL1124186, “Synthesis and evaluation of tylosin-related macrolides modified at the aldehyde function: a new series of orally effective antibiotics” (1988)
